# Results from ChEMBL document CHEMBL1123566, “Synthesis and cardiac electrophysiological activity of 2- and 3-[(substituted phenyl)alkyl]quinuclidines. Structure-activity relationships” (1987).
# “And” between values parts separate entries of the source, which are not always exact repeats. Equal entries are not always repeated.
# How the values were obtained:
# Canis familiaris [1] = organism: Canis familiaris; assay: In vitro electrophysiological evaluation in canine cardiac Purkinje fibres reported as % change for action potential duration at 1-100 uM concentration range; format: functional, Canis lupus familiaris, Purkinje fiber
# In short: (§1)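 Canine cardiac Purkinje fibers, intracellular recording, paced at a basic cycle length of 1 s. APD95 and Vmax are recorded together across cumulative concentrations. Compound is a 10 mM aqueous stock diluted into Tyrode's solution. Each fiber is used once as its own control. Readouts are percent change from control at 10 μM, and the maximum change with the concentration where it occurred.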
# Canis familiaris [2] = organism: Canis familiaris; assay: In vitro electrophysiological activity in canine cardiac Purkinje fibres given as maximum % change for action potential duration at 1 uM concentration; format: functional, Canis lupus familiaris, Purkinje fiber
# In short: (§2)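 Canine cardiac Purkinje fibres, intracellular recording at 1 s basic cycle length, over cumulative concentration ranges. Compound 10 mM stock in deionized water diluted into Tyrode's. Each fibre used once as its own control. Value is the maximum % change from control in APD at 95% repolarization, with the concentration where it occurred; both values given if a biphasic response (>20% reversal) occurred.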
# Canis familiaris [3] = organism: Canis familiaris; assay: In vitro electrophysiological evaluation in canine cardiac Purkinje fibres reported as percent change Vmax concentration range of 0.1-100 uM; format: functional; details: Canis lupus familiaris; Purkinje fiber
# In short: (§3)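 Canine cardiac Purkinje fibres, intracellular microelectrode recording, paced at a basic cycle length of 1 s. APD95 and Vmax read simultaneously. Compound: 10 mM stock in deionized water, diluted into Tyrode's solution, tested over the stated concentration range. Each fibre used once as its own control. Result is % change from control, given at 10 µM or as the maximum with its concentration. M = <10% decrease or an increase in Vmax.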
# Canis familiaris [4] = organism: Canis familiaris; assay: In vitro electrophysiological evaluation in canine cardiac Purkinje fibres reported as maximum percent change Vmax concentration range of 1-100 uM; format: functional; details: Canis lupus familiaris; Purkinje fiber; in short: as §1
# Canis familiaris [5] = organism: Canis familiaris; assay: In vitro electrophysiological activity in canine cardiac Purkinje fibres given as maximum % change for action potential duration at 0.1-100 uM concentration; format: functional, Canis lupus familiaris, Purkinje fiber; in short: as §2
# Canis familiaris [6] = organism: Canis familiaris; assay: In vitro electrophysiological activity in canine cardiac Purkinje fibres given as maximum % change for action potential duration at 100 uM concentration; format: functional, Canis lupus familiaris, Purkinje fiber; in short: as §2
# Canis familiaris [7] = organism: Canis familiaris; assay: In vitro electrophysiological evaluation in canine cardiac Purkinje fibres reported as percent change Vmax concentration range of 1-100 uM; format: functional; details: Canis lupus familiaris; Purkinje fiber; in short: as §1
# Canis familiaris [8] = organism: Canis familiaris; assay: In vitro electrophysiological evaluation in canine cardiac Purkinje fibres reported as % change for action potential duration at 0.1-100 uM concentration range; format: functional, Canis lupus familiaris, Purkinje fiber; in short: as §3
# Canis familiaris [9] = organism: Canis familiaris; assay: In vitro electrophysiological evaluation in canine cardiac ventricular muscle reported as % change for conduction time(CT) at 10 uM; Minimal (<10% decrease or increase in Vmax).; format: functional, Canis lupus familiaris, Muscle tissue
# In short: (§4)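 Canine right ventricle and papillary muscle strips in oxygenated Tyrode's solution, fitted with stimulating and recording electrodes. The extra-stimulus conduction-interval method was adapted for in vitro use. FRP and CT were read from a conduction-interval curve before and after various compound concentrations, and expressed as percent change from control. Compounds were taken from 10 mM deionized-water stock into Tyrode's. Each strip was used once as its own control.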
# Canis familiaris [10] = organism: Canis familiaris; assay: In vitro electrophysiological evaluation in canine cardiac ventricular muscle reported as % change for the functional refractory period (FRP) at 10 uM; set-up: species or system Canis lupus familiaris, Muscle tissue; in short: as §4
# Canis familiaris [11] = organism: Canis familiaris; assay: In vitro electrophysiological evaluation in canine cardiac ventricular muscle reported as maximum % change for conduction time(CT); Minimal (<10% decrease or increase in […]).; format: functional, Canis lupus familiaris, Muscle tissue; in short: as §4
# Canis familiaris [12] = organism: Canis familiaris; assay: In vitro electrophysiological evaluation in canine cardiac Purkinje fibres reported as maximum percent change Vmax concentration range of 0.1-100 uM; Minimal (<10% decrease or increase in Vmax).; format: functional; details: Canis lupus familiaris; Purkinje fiber; in short: as §3
# Canis familiaris [13] = organism: Canis familiaris; assay: In vitro electrophysiological evaluation in canine cardiac Purkinje fibres reported as % change for action potential duration at 10 uM at 0.1-100 uM concentration range; format: functional, Canis lupus familiaris, Purkinje fiber; in short: as §3
# Canis familiaris [14] = organism: Canis familiaris; assay: In vitro electrophysiological evaluation in canine cardiac ventricular muscle reported as maximum % change for functional refractory period (FRP); concentration at which it occurred is 10 uM.; set-up: species or system Canis lupus familiaris, Muscle tissue; in short: as §4
# Canis familiaris [15] = organism: Canis familiaris; assay: In vitro electrophysiological activity in canine cardiac occurred is 100 uM.; format: functional, Canis lupus familiaris, Heart
# Canis familiaris [16] = organism: Canis familiaris; assay: In vitro electrophysiological evaluation in canine cardiac Purkinje fibres reported as percent change Vmax at 10 uM at concentration range of 0.1-100 uM; Minimal (<10% decrease or increase in Vmax).; format: functional, organism-based; details: Canis lupus familiaris, Purkinje fiber; in short: as §3
# Canis familiaris [17] = organism: Canis familiaris; assay: In vitro electrophysiological evaluation in canine cardiac Purkinje fibres reported as % change for action potential duration at a concentration of 10 uM; format: functional, Canis lupus familiaris, Purkinje fiber; in short: as §3
Compound,APD95 (Canis familiaris [1]),APD95 (Canis familiaris [2]),Vmax (Canis familiaris [3]),Vmax (Canis familiaris [4]),APD95 (Canis familiaris [5]),APD95 (Canis familiaris [6]),Vmax (Canis familiaris [7]),APD95 (Canis familiaris [8]),CT (Canis familiaris [9]),FRP (Canis familiaris [10]),CT (Canis familiaris [11]),Vmax (Canis familiaris [12]),APD95 (Canis familiaris [13]),FRP (Canis familiaris [14]),APD95 (Canis familiaris [15]),Vmax (Canis familiaris [16]),APD95 (Canis familiaris [17])
CCN(CC)CCCCc1ccc(Cl)cc1,21%,25%,< 10%,-57%,38% and 27%,-15%,< 10%,38% and 27%,–,–,–,–,–,–,–,–,–
Cl.O=C1C2CCN(CC2)C1CCCc1ccccc1 (configuration not stated),–,–,–,–,–,–,–,–,<10%,5%,<10%,< 10%,1%,5%,-38% and -35%,< 10%,-6%
